From ChEMBL document CHEMBL1125468, “Extraordinarily potent antimalarial compounds: new, structurally simple, easily synthesized, tricyclic 1,2,4-trioxanes” (J Med Chem, 1992)
Converted amounts (≈) assume the structure as drawn.

What was measured:
Plasmodium falciparum [1] = experiment: Parasite viability index for Plasmodium falciparum Indochina W2 by [3H]hypoxanthine uptake; format: functional, organism-based
Plasmodium falciparum [2] = experiment: Inhibition of Plasmodium falciparum D6 (Sierra Leone) by [3H]hypoxanthine uptake; format: functional, organism-based
[3] = Potency to inhibit African Sierra Leone(D-6) clone relative to artemisinin.; format: functional
Procedure, shortened: (§1)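 Ratio of artemisinin IC50 to test-compound IC50, both measured in the same [3H]hypoxanthine microdilution assay against the named clone. Parasites were at 0.5% parasitemia and 1% hematocrit, exposed for 24 h at 37 °C under low oxygen, then labelled for 18–20 h. IC50s came from a four-parameter logistic fit of duplicate wells.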

[4] = Potency to inhibit Indochina(W-2) clone relative to artemisinin.; format: functional; procedure, shortened: as §1

| Compound | IC50 (Plasmodium falciparum [1]) | IC50 (Plasmodium falciparum [2]) | Relative potency [3] | Relative potency [4] |
| --- | --- | --- | --- | --- |
| CO[C@H]1O[C@]2(C)CC[C@H]3CCC[C@@H](CCOS(=O)(=O)c4cccc5c(N(C)C)cccc45)[C@]31OO2 | 1.2 ng/mL (≈ 2.37 nM) | 16.3 ng/mL (≈ 32.2 nM) | 0.2 | 1.2 |
| C=CCOCC[C@@H]1CCC[C@@H]2CC[C@]3(C)OO[C@]21[C@@H](OC)O3 | 0.6 ng/mL (≈ 1.92 nM) | 5.5 ng/mL (≈ 17.6 nM) | 0.7 | 2.3 |
| CO[C@H]1O[C@]2(C)CC[C@H]3CCC[C@@H](CCOC(=O)c4ccc(C(=O)OCCN(C)C)cc4)[C@]31OO2 | 3.3 ng/mL (≈ 6.71 nM) | 12.6 ng/mL (≈ 25.6 nM) | 0.3 | 0.4 |
| CO[C@H]1O[C@]2(C)CC[C@H]3CCC[C@@H](CCOS(=O)(=O)c4ccc(C)cc4)[C@]31OO2 | 1.9 ng/mL (≈ 4.45 nM) | 5.6 ng/mL (≈ 13.1 nM) | 0.7 | 0.7 |
| CCOP(=O)(OCC)OCC[C@@H]1CCC[C@@H]2CC[C@]3(C)OO[C@]21[C@@H](OC)O3 | < 0.9 ng/mL | 1.1 ng/mL (≈ 2.69 nM) | 3.5 | > 1.6 |
| CO[C@H]1O[C@]2(C)CC[C@H]3CCC[C@@H](CCOCc4c(C)noc4C)[C@]31OO2 | 0.5 ng/mL (≈ 1.31 nM) | 7.6 ng/mL (≈ 19.9 nM) | 0.5 | 2.8 |
| COC(=O)c1ccc(C(=O)OCC[C@@H]2CCC[C@@H]3CC[C@]4(C)OO[C@]32[C@@H](OC)O4)cc1 | < 1.2 ng/mL | > 1.2 ng/mL | > 3.3 | > 1.2 |
| CO[C@H]1O[C@]2(C)CC[C@H]3CCC[C@@H](CCOC(=O)c4ccccc4)[C@]31OO2 | 8.2 ng/mL (≈ 21.8 nM) | 29.5 ng/mL (≈ 78.4 nM) | 0.1 | 0.2 |
| CCN(CC)C(=O)c1ccc(C(=O)OCC[C@@H]2CCC[C@@H]3CC[C@]4(C)OO[C@]32[C@@H](OC)O4)cc1 | < 1.4 ng/mL | < 1.4 ng/mL | > 2.8 | > 1 |
| CCN(CC)C(=O)OCC[C@@H]1CCC[C@@H]2CC[C@]3(C)OO[C@]21[C@@H](OC)O3 | < 0.4 ng/mL | 1.7 ng/mL (≈ 4.58 nM) | 2.3 | > 3.5 |
| CO[C@H]1O[C@]2(C)CC[C@H]3CCC[C@@H](CCOC(=O)c4ccc(C(=O)O)cc4)[C@]31OO2 | 15.7 ng/mL (≈ 37.3 nM) | 63.3 ng/mL (≈ 151 nM) | 0.1 | 0.1 |
| CO[C@H]1O[C@]2(C)CC[C@H]3CCC[C@@H](CCOCc4ccccc4)[C@]31OO2 | 0.4 ng/mL (≈ 1.1 nM) | 5.4 ng/mL (≈ 14.9 nM) | 0.7 | 3.5 |
| CO[C@H]1O[C@]2(C)CC[C@H]3CCC[C@@H](CCOC(=O)CNC(=O)OC(C)(C)C)[C@]31OO2 | 2.5 ng/mL (≈ 5.82 nM) | 3.5 ng/mL (≈ 8.15 nM) | 1.1 | 0.6 |
| CO[C@H]1O[C@]2(C)CC[C@H]3CCC[C@@H](CCOC(=O)N(C)C)[C@]31OO2 | 0.8 ng/mL (≈ 2.33 nM) | 2.9 ng/mL (≈ 8.44 nM) | 1.3 | 1.8 |
| C[C@@H]1CC[C@H]2[C@@H](C)C(=O)O[C@@H]3O[C@@]4(C)CC[C@@H]1[C@]32OO4 [ARTEMISININ] | 1.4 ng/mL (≈ 4.96 nM) | 3.9 ng/mL (≈ 13.8 nM) | 1 | 1 |
| COC(=O)c1ccccc1S(=O)(=O)OCC[C@@H]1CCC[C@@H]2CC[C@]3(C)OO[C@]21[C@@H](OC)O3 | 13.2 ng/mL (≈ 28.1 nM) | 11.3 ng/mL (≈ 24 nM) | 0.3 | 0.1 |
| COCC[C@@H]1CCC[C@@H]2CC[C@]3(C)OO[C@]21[C@@H](OC)O3 | 3.7 ng/mL (≈ 12.9 nM) | 10.7 ng/mL (≈ 37.4 nM) | 0.4 | 0.4 |
| CO[C@H]1O[C@]2(C)CC[C@H]3CCC[C@@H](CCOC(=O)N(c4ccccc4)c4ccccc4)[C@]31OO2 | < 0.2 ng/mL | 0.9 ng/mL (≈ 1.92 nM) | 4.3 | > 7 |
